Screens as filed in PubChem.
XiGFP reactiv – X-chromosome reactivation activator; activation, % at 7.58 µM; hit rate 0.055% among 360,000; XiGFP mouse fibroblasts, % GFP-positive cells imaging, 3 d; cells co-treated with 5-aza-dC sensitizer; scaled so ellipticine positive control = 100%;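 active = mean normalized replicate activation at least 10% and every replicate at or above 10%; inconclusive = only one of the two criteria met; inactive = mean below 10% and not all replicates reach 10%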;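 note: 0% = median of on-plate neutral control wells and 100% = ellipticine 6 µM median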
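Assay system: SV40-immortalized XiGFP fibroblast cells, line 68-5-11; buffer or medium: DMEM plus 5-aza-dC sensitizer; compound: one concentration, pinned; timing: compounds 3 days, fix/stain 15 min at room temperature; benchmarks: positive control ellipticine, 6 µM final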
CFTR F508del cor – correctors of CFTR F508del function in bronchial epithelial cells; activity (quench increase), % at 7.58 µM; CFBE cells, YFP halide quenching; stimulated with forskolin plus potentiator P3; % fluorescence drop versus neutral controls; AID 720511; hit rate 0.36% among 350,000;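 active = mean added fluorescence quench of at least 8% versus neutral control, with both replicates also reaching 8%; inconclusive = only one of the mean or replicate conditions met; inactive = mean below 8% and not both replicates reaching 8%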;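 note: cells transiently co-express mutant CFTR-F508del with the halide-sensitive YFP; corrector assay measuring rescue of mutant channel to the surface after 24 h compound exposure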
FN deposition inh – fibronectin deposition inhibition; AH1F fibroblasts, Alexa488-fibronectin deposition fluorescence, overnight; inhibition, % at 12.6 µM; hit rate 0.086% among 350,000;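 active = mean inhibition across replicates of 30% or more, regardless of how many single replicates reach that level; inconclusive = mean under 30% yet at least half of replicates reach 30%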;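 note: positive control wells lacked labelled fibronectin entirely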
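Material: AH1F fibroblast monolayer depositing Alexa488-labelled fibronectin into matrix | Input: 10000 AH1F cells/well | Medium: DMEM plus 2% serum, read in PBS | Reagent: Alexa488-fibronectin, 24 nM final in well | Compound dosing: One dose per compound, pinned | Schedule: 1 h adhesion, overnight exposure | Measured by: Fluorescence at 485 nm excitation, 525 nm emission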
PGC1a acetyl inh – modulators of PGC1a acetylation | U2OS PGC1a acetylation, AlphaScreen anti-acetyl-lysine; with virally co-expressed GCN5 acetyltransferase | inhibition, % at 15.6 µM | hit rate 0.17% among 350,000;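 active = every replicate shows inhibition of at least 40%; inconclusive = mean inhibition at least 40% but some replicate below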;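 note: 0% = neutral control wells and 100% = positive control wells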
Cneo AK release – causes C. neoformans cell lysis. adenylate kinase release luminescence, 4 h; normalised: neutral wells 0, clomiphene wells 100. lysis activity, % at 15 µM. hit rate 0.2% among 360,000. AID 651654;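 active = mean lysis activity across replicates of at least 80%, whatever share of replicates individually reach that level; inactive = mean lysis activity below 80%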
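Assay system: C. neoformans cells. Amount: yeast cell density of 5 × 10^6 cells/mL. Technique: AK luminescence. Buffer or medium: YPD. Times: static 4 h at 37 °C with compound, 1 h detection. Dosing: single-point compound dose. Read-out: lysis from increased AK signal.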
DENV2 CPE – protects cells from dengue virus 2 cytopathic effect | DENV2-infected cells, cytopathic effect rescue, plate reader | CPE inhibition, % at 9.99 µM | hit rate 1.7% among 350,000 | AID 651640; in the data active = CPE inhibition above about 20%, passing the limit was not always enough; inconclusive = no clear call, values can overlap the other calls; tested in BHK-21 cells;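 note: 0% = median of neutral control wells and 100% = median of positive control wells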
* hit, by the source's call; ? = inconclusive; . = no result given; ! = a repeat was not active. Shown are actives, neighbours in structure and some others; about 1.9% of the full set was active somewhere.

SMILES	XiGFP reactiv	CFTR F508del cor	FN deposition inh	PGC1a acetyl inh	Cneo AK release	DENV2 CPE
CN(C)CCCNC(=O)C[C@H]1CC[C@@H]2[C@H](COC[C@@H](O)CN2C(=O)c2ccncc2)O1	0	-1	3	-1	-1	-2
CCC(=O)Nc1ccc2c(c1)OC[C@H](C)N(C(=O)c1ccc(F)cc1)C[C@@H](C)[C@@H](OC)CN(C)C2=O	0	-2	0	1	92*	?
O=C(NCc1ccc(Cl)cc1)C1C2C=CC3(CN(Cc4cccnc4)C(=O)C13)O2 (configuration not stated)	.	-2	.	-1	-4	.
COc1ccc2c3c([nH]c2c1)[C@@H](CO)N(S(C)(=O)=O)CC31CN(C(=O)c2ccccc2)C1	0	-2	-2	-2	.	23*
CCCCOc1ccc(C(=O)C(CN2CCOCC2)c2ccccc2)cc1 (configuration not stated)	.	.	.	80*	1	.
Cc1c(C#N)c(O)n(CCO)c(=O)c1N=Nc1ccc(S(N)(=O)=O)cc1	0	1	-6	.	3	45*
COc1ccc2c3c(n(C)c2c1)[C@@H](CO)N(C(=O)C1CC1)CC31CCN(C(=O)Nc2cccc(F)c2)CC1	0	-2	.	.	.	-1
Cc1ccc(C2CCN(C(=S)NC(C)(C)C)C2)cc1 (configuration not stated)	0	-1	5	-28	.	-4
CCCN(C)C[C@H]1OCCCC[C@H](C)Oc2ccc(NC(=O)Nc3ccc(C(F)(F)F)cc3)cc2C(=O)N([C@@H](C)CO)C[C@H]1C	0	0	.	8	-3	1
COCC#Cc1ccc2c(c1)O[C@H](CN(C)C(=O)Nc1ccccc1F)[C@@H](C)CN([C@@H](C)CO)S2(=O)=O	0	1	.	-9	1	-4
COC(=O)c1[nH]c2c(c1C)C(=O)CC(c1cccc(OC)c1)C2 (configuration not stated)	1	8.4*	-26	.	0	3
O=C(OCc1ccc(Br)cc1)c1cc([N+](=O)[O-])ccc1N1CCOCC1	0	8.4*	12	-19	3	-4
Cc1ccccc1S(=O)(=O)N[C@@H]1CC[C@H](CCNS(=O)(=O)c2cccc(F)c2)O[C@@H]1CO	0	2	1	3	45	10
C[C@@H]1CCCCO[C@@H](CN(C)CC2CCCCC2)[C@@H](C)CN([C@@H](C)CO)C(=O)c2cc(NS(=O)(=O)c3ccccc3)ccc2O1	0	-1	.	0	80*	6
CN1C(=O)c2cc(NC(=O)C3CCOCC3)ccc2OC[C@@H]2O[C@H](CC(=O)O)CC[C@H]21	0	5	-20	3	0	-8
CO[C@@H]1CN(C)C(=O)c2cc(NC(=O)Nc3cc(F)ccc3F)ccc2OC[C@@H](C)N(C(=O)c2cnccn2)C[C@@H]1C	1	1	-7	6	0	11
CNC[C@@H]1OCc2ccccc2-c2ccccc2C(=O)N([C@@H](C)CO)C[C@@H]1C	0	2	3	1	-1	33*!
CC(C)CC#Cc1ccc2c(c1)O[C@H](CN(C)C(=O)C1CCC1)[C@H](C)CN([C@@H](C)CO)S2(=O)=O	-1	1	.	-7	4	5
CC(C)c1ccccc1NC(=O)Cn1c(-c2ccccc2Cl)nc2ccccc21	0	.	1	43*	1	.
Cc1ccc(CNC(=O)C(CC(C)C)OC(=O)c2ccco2)cc1 (configuration not stated)	0	0	-1	.	2	30*
C[C@@H]1CCCCO[C@H](CN(C)Cc2ccc(C(=O)O)cc2)[C@H](C)CN([C@@H](C)CO)C(=O)c2cc(NC(=O)C3CCCCC3)ccc2O1	0	-1	.	-2	4	-3
COC(=O)c1c(-c2ccc(SC)cc2)sc2ccccc12	0	2	0	-1	-4	74*
CCCc1nn(-c2cc(Cl)ccc2OC)c2c1C(=O)CCC2	0	-1	5	-3	2	4
